A word on the MIC: it is the smallest concentration in the dilution series that meets the test's criterion for growth inhibition.

Values after ≈ are worked out from the molar mass of the structure shown.

The test system of the assay is Mycobacterium tuberculosis. As to the kind of experiment: Antituberculosis activity against multidrug-resistant Mycobacterium tuberculosis isolate Spec. 192 by twofold serial dilution method. It counts as functional. The gist of the method:
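Classical two-fold test-tube serial dilution in Youmans' modified Proskauer–Beck liquid medium with 10% bovine serum. Inocula from 14-day cultures. Compounds in ethylene glycol, 10 mg/mL stock, geometric dilutions in medium; 3.1, 6.2, 12.5, 25, 50 and 100 µg/mL evaluated. Incubation at 37 °C. MIC = lowest concentration inhibiting growth relative to a compound-free tube. INH, PZA and RMP served as reference drugs.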
On to `O=[N+]([O-])c1cc(Cl)cc2[nH]c(CCC3CCCCC3)nc12`, for which it took 12.5 µg/mL (≈ 40.6 µM) to inhibit growth (MIC).
With `c1cnc2[nH]c(CCC3CCCCC3)nc2c1` the figure was 50 µg/mL (≈ 218 µM).
The compound `Brc1cnc2[nH]c(CCC3CCCCC3)nc2c1` registered an MIC of 6.2 µg/mL (≈ 20.1 µM).
With `O=C(CCC1CCCCC1)NN=C1SCCS1` the figure was 100 µg/mL (≈ 367 µM).
With `S=c1[nH]nc(CCC2CCCCC2)n1-c1ccc(Cl)cc1` the figure was 100 µg/mL (≈ 311 µM); with `CSC(=S)NNC(=O)CCC1CCCCC1`, 50 µg/mL (≈ 192 µM).
`C=CCn1c(CCC2CCCCC2)n[nH]c1=S` had an MIC of 50 µg/mL (≈ 199 µM).
The same measure for `c1ccc2c(c1)ccc1nc(CCC3CCCCC3)[nH]c12`: 1.5 µg/mL (≈ 5.39 µM).
As to `c1ccc2nc3cc4[nH]c(CCC5CCCCC5)nc4cc3nc2c1`, the MIC was determined as 1.5 µg/mL (≈ 4.54 µM).
For `S=c1[nH]nc(CCC2CCCCC2)o1`, the MIC amounted to 25 µg/mL (≈ 118 µM).
With `S=c1[nH]nc(CCC2CCCCC2)[nH]1` the figure was 50 µg/mL (≈ 237 µM); with `CNC(=S)NNC(=O)CCC1CCCCC1`, 100 µg/mL (≈ 411 µM).
`C=CCNC(=S)NNC(=O)CCC1CCCCC1` returned an MIC of 100 µg/mL (≈ 371 µM).
Compound `O=C(CCC1CCCCC1)NNC(=S)NC1CCCCC1` showed an MIC of 100 µg/mL (≈ 321 µM).
The same measure for `O=C(CCC1CCCCC1)NNC(=S)Nc1ccc(Cl)cc1`: 50 µg/mL (≈ 147 µM); for `Cn1c(CCC2CCCCC2)n[nH]c1=S`: 100 µg/mL (≈ 444 µM).
On to `S=c1[nH]nc(CCC2CCCCC2)n1C1CCCCC1`, for which the MIC came out at 100 µg/mL (≈ 341 µM).
The same measure for `CSC(=NNC(=O)CCC1CCCCC1)SC`: 50 µg/mL (≈ 182 µM); for `CC1(C)CNc2nnc(CCC3CCCCC3)n2C1`: 100 µg/mL (≈ 381 µM); for `Cl.Cl.c1cc2nc(CCC3CCCCC3)[nH]c2cn1`: 25 µg/mL.
In the case of `NNC(=O)c1ccncc1` [ISONIAZID], 0.5 µg/mL (≈ 3.65 µM) was the least that counted as inhibitory (MIC).
The same measure for `NC(=O)c1cnccn1` [PYRAZINAMIDE]: 25 µg/mL (≈ 203 µM); for `CO[C@H]1/C=C/O[C@@]2(C)Oc3c(C)c(O)c4c(O)c(c(/C=N/N5CCN(C)CC5)c(O)c4c3C2=O)NC(=O)/C(C)=C\C=C\[C@H](C)[C@H](O)[C@@H](C)[C@@H](O)[C@@H](C)[C@H](OC(C)=O)[C@@H]1C` [RIFAMPIN]: 1.2 µg/mL (≈ 1.46 µM).

The record behind these values is ChEMBL document CHEMBL1926666, “Synthesis of novel 3-cyclohexylpropanoic acid-derived nitrogen heterocyclic compounds and their evaluation for tuberculostatic activity” (Bioorg Med Chem, 2012).
